MC4R antag cAMP: antagonists of human melanocortin 4 receptor (MC4R) | P32245 | MC4R-expressing cells, MTII-stimulated cAMP, LANCE TR-FRET | inhibition, % at 6.5 µM | 360,000 tested, 0.48% active;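 active = inhibition above its plate's cutoff, the mean of tested wells on that plate plus 3 SD, cut at about 29% in these data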;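 note: 0% = Melanotan II alone and 100% = Melanotan II plus saturating MCL0020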
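Assay system: U2OS cells stably expressing human melanocortin 4 receptor (MC4R) / Dosing: 6.5 µM / Timing: compound 30 min, challenge 1 h, detection 1 h / Measured by: Eu-cAMP/anti-cAMP TR-FRET, emission 671 nm / Replicates: singlicate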
TLR4-MyD88 BLA: TLR4-MyD88 interaction inhibition in cells; O00206+Q99836; HeLa CL3-4 TLR4/MyD88 BLA complementation, FRET ratio; inhibition, % at 8.4 µM; 200,000 tested, 0.18% active; AID 861; in the data active = inhibition above about 25%;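 note: 0% = vehicle and 100% = reference inhibitor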
TLR9-MyD88 inh: inhibitors of human TLR9-MyD88 binding; Q9NR96+Q99836; CHO BLA complementation TLR9-MyD88, CCF4 FRET ratio; inhibition, % at 4.98 µM; 340,000 tested, 0.21% active;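 active = inhibition above the mean over all tested compounds plus 3 SD, cut at about 21% in these data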;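 note: 0% = DMSO only wells and 100% = clavulanate BLA inhibitor control wells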
NOD2-RIPK2 inh: NOD2-RIPK2 protein interaction inhibition. O43353. CHO BLA complementation NOD2-RIPK2, CCF4 ratio. inhibition, % at 4.98 µM. 360,000 tested, 0.38% active; in the data active = inhibition above about 21%;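 note: 0% = vehicle only and 100% = reference blocker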
MC4R barr agon: activates human MC4R beta-arrestin recruitment | activation, % at 8.9 µM | U2OS MC4R beta-arrestin complementation, luminescence; percent of melanotan II response, DMSO zero | P32245 | AID 540308 | 360,000 tested, 0.98% active;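 active = activation above a per-plate cutoff, the mean activation of sample wells on that plate plus 3 SD, cut at about 8% in these data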
* hit, by the source's call. A selection: hits, their analogues and other compounds. The true share with any hit is near 1.8%.

O=Cc1ccc(N2CCCC2)c([N+](=O)[O-])c1 was read as MC4R antag cAMP 6, TLR4-MyD88 BLA -4, TLR9-MyD88 inh -3, NOD2-RIPK2 inh 3 and MC4R barr agon -2.
Cc1ccc(S(=O)(=O)N(C)C[C@@H]2OCc3cn(nn3)CCCC(=O)N([C@@H](C)CO)C[C@H]2C)cc1 was read as MC4R antag cAMP 3, TLR9-MyD88 inh -15, NOD2-RIPK2 inh -1 and MC4R barr agon 0.
`O=C(Cn1ncc2c1-c1ccccc1OC2)N1CCc2ccccc21` gave MC4R antag cAMP 3, TLR4-MyD88 BLA -1, TLR9-MyD88 inh 4, NOD2-RIPK2 inh 8 and MC4R barr agon 0.
Cc1ccc(NC(=O)CNC(=O)c2ccc(OC(F)F)cc2)cc1S(=O)(=O)N1CCCCCC1 was read as MC4R antag cAMP 8, TLR9-MyD88 inh -4, NOD2-RIPK2 inh 5 and MC4R barr agon -2.
`Cc1ccnc(NC(=O)Nc2ccc3c(c2)N(C)C(=O)CS3)c1` gave MC4R antag cAMP 5, TLR4-MyD88 BLA -8, TLR9-MyD88 inh -3, NOD2-RIPK2 inh -20 and MC4R barr agon 9.1*.
C=CC[C@@H](CC(=O)N[C@H](CO)Cc1ccccc1)C(=O)N[C@H](COC(=O)[C@@H](CC=C)CC(=O)OC(C)(C)C)Cc1ccccc1 was read as MC4R antag cAMP 12, TLR9-MyD88 inh 5, NOD2-RIPK2 inh -2 and MC4R barr agon 9.8*.
`O=C(O)COc1ccc(/C=C/C(=O)c2ccc(C3CCCCC3)cc2)cc1` gave MC4R antag cAMP -9, TLR9-MyD88 inh -4, NOD2-RIPK2 inh -4 and MC4R barr agon 8.8*.
For CCn1c(COc2ccc(Cl)cc2)nnc1SCC(=O)Nc1ccc2c(c1)OCCO2 the results were MC4R antag cAMP 14, TLR4-MyD88 BLA -12, TLR9-MyD88 inh 9, NOD2-RIPK2 inh -10 and MC4R barr agon 0.
For CCN(CC(=O)Nc1c(F)cccc1F)C(=O)CNC(=O)C1CCCCC1 the results were MC4R antag cAMP 5, TLR9-MyD88 inh 1, NOD2-RIPK2 inh 6 and MC4R barr agon -1.
Screening O=C(NCCN1CCOCC1)c1ccc(Cl)c(S(=O)(=O)N2CCOCC2)c1 returned MC4R antag cAMP 5, TLR9-MyD88 inh -3, NOD2-RIPK2 inh -9 and MC4R barr agon -3.
`O=C(Nc1ccncc1)Nc1cccc(Cl)c1Cl` gave MC4R antag cAMP 0, TLR9-MyD88 inh 10, NOD2-RIPK2 inh -15 and MC4R barr agon -2.
Screening COc1ccc(N=C2S/C(=C\c3ccc(N4CCOCC4)o3)C(=O)N2CCc2c[nH]c3ccccc23)cc1 returned MC4R antag cAMP 14, TLR4-MyD88 BLA 4, TLR9-MyD88 inh 0, NOD2-RIPK2 inh 33* and MC4R barr agon 3.
Screening O=C(NC1CCCCNC1=O)c1ccco1 (centres undefined) returned MC4R antag cAMP 1, TLR9-MyD88 inh 4, NOD2-RIPK2 inh 7 and MC4R barr agon 0.
For Cc1ccc(NC(=O)COC(=O)c2ccc(-n3nc(C)cc3C)cc2)c(F)c1 the results were MC4R antag cAMP -7, TLR9-MyD88 inh -4, NOD2-RIPK2 inh 8 and MC4R barr agon 8.6*.
CSc1cccc(NC(=O)Nc2nc3c(C)cccc3s2)c1 was read as MC4R antag cAMP 8, TLR9-MyD88 inh -3, NOD2-RIPK2 inh 10 and MC4R barr agon 9.1*.
For COc1ccc(-c2cn[nH]c2-c2ccc(OCc3ccccc3)cc2O)cc1 the results were MC4R antag cAMP 6, TLR9-MyD88 inh 8, NOD2-RIPK2 inh 1 and MC4R barr agon 9.3*.
For CCOc1ccc(C2C=C(c3ccc(C)cc3)Nc3ncnn32)cc1 (centres undefined) the results were TLR4-MyD88 BLA 13.
For CCn1c(=O)c([N+](=O)[O-])c(NCCN(C)C)c2ccccc21 the results were MC4R antag cAMP 8, TLR4-MyD88 BLA 3, TLR9-MyD88 inh -2, NOD2-RIPK2 inh -7 and MC4R barr agon -1.
`CC(C)(C)C1CCc2onc(C(=O)Nc3ccc(F)cc3F)c2C1` (centres undefined) gave MC4R antag cAMP 2, TLR4-MyD88 BLA 15, TLR9-MyD88 inh 1, NOD2-RIPK2 inh 2 and MC4R barr agon 8.3*.

Source: PubChem BioAssay (The Scripps Research Institute Molecular Screening Center)
